Test results taken from article PMC5447658 (Translational Oncology, 2017).

How the values were obtained:
HER2 = details: cited from earlier work
HER2 (SKBR3 cells) = HER2 (SKBR3 cells) (Homo sapiens, UniProt P04626); assay: In vitro receptor competitive binding assay; details: TP1623 0-500 nmol/L, 30 minutes at 4°C, then tracer 2 h at 4°C
Outline: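 SKBR3 cells at 2–4 × 10^4/well were seeded the day before. Unlabelled test compound was added at 0, 1, 5, 25, 50 and 500 nmol/L final, in triplicate, for 30 min at 4°C. 99mTc tracer (462 KBq/0.1 μg) followed for 2 h at 4°C. Cells were washed three times in ice-cold PBS, trypsin-digested and gamma-counted. Count was plotted against competitor concentration.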

Sequence: YCFPDEEGACY
- affinity for HER2 (HER2): high affinity

Sequence: G (D) AGG-Aba-YCFPDEEGACY-NH2 [TP1623]
- competitive inhibition of binding of 99mTc-TP1623 to HER2 (HER2 (SKBR3 cells)): could competitively inhibit the binding
